Where two headings read alike, the source gives them in different places. Blank lines part the entries; values can stand above or below the compound they belong to.
What was measured:
[1] = test system: cherry salmon telomerase; experiment: Primer extension assay; type: biochemical; details: 18-mer (TTAGGG)3 primer, 5 or 20 µM analog
Summary of the method: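 Telomerase was partially purified from immature cherry salmon testis (DEAE-cellulose, 70% ammonium sulfate, dialysis). It extended 2 µM (TTAGGG)3 in Tris–HOAc pH 8.5, KOAc, 1 mM MgCl2, 1 mM DTT and 5 µM [α-32P]dTTP. Either 200 µM dATP with 0/5 µM dGTP plus 0/5/20 µM dGTP-analog, or 200 µM dGTP with 0/5 µM dATP plus 0/5/20 µM dATP-analog. Run 1 h at 25°C, then RNase A/proteinase K, 20% PAGE–7 M urea, phosphorimaging.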

[2] = target: T1, HeLa cell telomerase (Homo sapiens, UniProt O14746); details: cited from earlier work
T1 sequence (O14746 whole entry): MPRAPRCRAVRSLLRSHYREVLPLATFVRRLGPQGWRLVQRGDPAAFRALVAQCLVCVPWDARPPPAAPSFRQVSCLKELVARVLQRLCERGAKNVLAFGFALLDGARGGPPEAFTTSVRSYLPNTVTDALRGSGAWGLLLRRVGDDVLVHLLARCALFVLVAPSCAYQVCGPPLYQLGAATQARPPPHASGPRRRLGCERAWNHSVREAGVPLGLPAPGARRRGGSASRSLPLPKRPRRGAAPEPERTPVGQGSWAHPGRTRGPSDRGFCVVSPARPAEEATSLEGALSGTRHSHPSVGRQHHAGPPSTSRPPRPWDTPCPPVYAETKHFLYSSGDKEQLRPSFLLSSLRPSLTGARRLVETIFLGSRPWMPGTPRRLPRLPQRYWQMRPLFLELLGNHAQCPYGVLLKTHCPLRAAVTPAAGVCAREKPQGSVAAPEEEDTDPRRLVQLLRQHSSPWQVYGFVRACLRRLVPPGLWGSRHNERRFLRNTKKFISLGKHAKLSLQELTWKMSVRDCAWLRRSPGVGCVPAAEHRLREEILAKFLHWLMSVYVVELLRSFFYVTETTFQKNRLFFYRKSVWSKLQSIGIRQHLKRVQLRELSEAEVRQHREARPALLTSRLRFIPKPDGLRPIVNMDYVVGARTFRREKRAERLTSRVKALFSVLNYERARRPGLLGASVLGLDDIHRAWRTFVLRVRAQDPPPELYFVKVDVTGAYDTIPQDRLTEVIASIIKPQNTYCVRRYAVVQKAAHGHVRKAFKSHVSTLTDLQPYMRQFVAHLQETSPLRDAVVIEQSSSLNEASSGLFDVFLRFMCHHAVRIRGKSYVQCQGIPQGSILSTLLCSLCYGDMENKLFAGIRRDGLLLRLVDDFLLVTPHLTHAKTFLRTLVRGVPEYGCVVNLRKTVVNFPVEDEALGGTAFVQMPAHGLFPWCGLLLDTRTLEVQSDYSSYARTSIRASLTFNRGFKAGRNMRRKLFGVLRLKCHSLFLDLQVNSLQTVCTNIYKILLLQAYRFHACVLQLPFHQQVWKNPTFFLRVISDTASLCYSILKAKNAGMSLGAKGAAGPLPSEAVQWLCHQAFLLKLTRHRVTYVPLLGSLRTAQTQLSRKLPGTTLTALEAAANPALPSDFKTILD
T1 sequence (O60832 whole entry partner): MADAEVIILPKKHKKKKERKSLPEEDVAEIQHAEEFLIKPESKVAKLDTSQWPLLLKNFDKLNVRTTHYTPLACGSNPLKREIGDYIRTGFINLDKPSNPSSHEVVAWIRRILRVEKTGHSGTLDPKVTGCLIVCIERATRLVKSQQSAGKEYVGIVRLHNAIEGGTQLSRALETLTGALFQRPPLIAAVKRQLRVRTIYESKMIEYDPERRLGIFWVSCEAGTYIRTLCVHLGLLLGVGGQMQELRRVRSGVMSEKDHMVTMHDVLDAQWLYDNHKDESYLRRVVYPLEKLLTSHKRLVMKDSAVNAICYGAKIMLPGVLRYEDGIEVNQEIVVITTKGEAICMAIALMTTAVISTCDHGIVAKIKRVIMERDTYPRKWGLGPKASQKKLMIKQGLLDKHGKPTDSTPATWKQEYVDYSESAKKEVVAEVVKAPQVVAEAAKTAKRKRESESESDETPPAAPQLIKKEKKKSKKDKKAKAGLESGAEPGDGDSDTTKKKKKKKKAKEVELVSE
T1 sequence (Q9NX24 whole entry partner): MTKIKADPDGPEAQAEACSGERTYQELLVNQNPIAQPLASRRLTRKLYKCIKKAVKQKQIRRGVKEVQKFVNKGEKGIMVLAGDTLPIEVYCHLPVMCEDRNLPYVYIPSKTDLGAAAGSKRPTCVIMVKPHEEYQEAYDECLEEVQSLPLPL
T1 sequence (Q9NPE3 whole entry partner): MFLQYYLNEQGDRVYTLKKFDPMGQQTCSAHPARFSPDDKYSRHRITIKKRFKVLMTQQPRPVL
T1 sequence (Q9NY12 whole entry partner): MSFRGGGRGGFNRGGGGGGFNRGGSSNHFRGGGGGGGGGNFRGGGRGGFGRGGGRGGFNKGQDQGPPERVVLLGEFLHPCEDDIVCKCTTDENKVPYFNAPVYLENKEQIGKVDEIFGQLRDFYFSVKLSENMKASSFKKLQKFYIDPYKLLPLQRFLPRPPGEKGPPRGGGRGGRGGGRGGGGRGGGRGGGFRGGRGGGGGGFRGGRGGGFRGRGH
T1 sequence (Q9BUR4 whole entry partner): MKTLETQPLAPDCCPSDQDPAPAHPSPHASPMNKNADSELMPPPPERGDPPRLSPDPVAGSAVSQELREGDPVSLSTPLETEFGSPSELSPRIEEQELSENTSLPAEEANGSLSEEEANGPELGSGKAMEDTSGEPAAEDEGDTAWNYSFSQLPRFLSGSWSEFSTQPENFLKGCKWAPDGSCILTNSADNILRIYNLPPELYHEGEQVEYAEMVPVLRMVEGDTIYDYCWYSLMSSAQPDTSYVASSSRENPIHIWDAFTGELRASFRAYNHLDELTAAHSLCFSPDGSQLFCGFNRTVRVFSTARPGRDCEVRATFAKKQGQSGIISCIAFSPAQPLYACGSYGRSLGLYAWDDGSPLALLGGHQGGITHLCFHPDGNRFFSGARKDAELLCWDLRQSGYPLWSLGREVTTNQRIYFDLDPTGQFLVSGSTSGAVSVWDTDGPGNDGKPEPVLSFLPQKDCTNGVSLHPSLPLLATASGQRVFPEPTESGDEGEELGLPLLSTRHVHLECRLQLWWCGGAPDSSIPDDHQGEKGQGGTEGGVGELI

[3] = target: T1, HeLa cell telomerase; experiment: Semi-quantitative telomerase assay based on the 'stretch PCR' method; type: biochemical; details: for Km: natural dNTP substrate, Lineweaver–Burk plot analyses
[4] = test system: telomerase from human leukemia cells and HeLa cells; details: cited from earlier work
[5] = test system: immortalized human B- and T-cell lines; details: cited from earlier work

Ki [3]: 15 µM
inhibitory effects on human telomerase ([3]; Figure 2B): weak
inhibition mode ([3]; Lineweaver–Burk plots, versus the corresponding dNTP): nearly competitive
SMILES: Cc1cn([C@H]2C[C@H](N=[N+]=[N-])[C@@H](COP(=O)(O)OP(=O)(O)OP(=O)(O)O)O2)c(=O)[nH]c1=O [AZTTP, 3′-Azido-3′-deoxythymidine 5′-triphosphate]

Km [3]: 8.2 ± 2.1 µM
SMILES: Nc1nc2c(ncn2[C@H]2C[C@H](O)[C@@H](COP(=O)(O)OP(=O)(O)OP(=O)(O)O)O2)c(=O)[nH]1 [dGTP]
Km [4]: 8 to 12 µM

Km [3]: 7.9 ± 1.8 µM
SMILES: Cc1cn([C@H]2C[C@H](O)[C@@H](COP(=O)(O)OP(=O)(O)OP(=O)(O)O)O2)c(=O)[nH]c1=O [dTTP]
Km [4]: 8 to 12 µM

Continued, compound first:

SMILES: Nc1nc2c(ncn2[C@H]2CC[C@@H](COP(=O)(O)OP(=O)(O)OP(=O)(O)O)O2)c(=O)[nH]1 [ddGTP]
primer extension product with analog instead of dGTP or dATP [1]: distinct 22-mer product
Ki [2]: 0.65 µM

SMILES: Nc1ncnc2c1ncn2[C@H]1C[C@H](O)[C@@H](COP(=O)(O)OP(=O)(O)OP(=O)(O)O)O1 [dATP]
Km [3]: 0.97 ± 0.31 µM

SMILES: Nc1nc2c(ncn2[C@H]2CC[C@@H](CO)O2)c(=O)[nH]1 [ddG, 2′,3′-dideoxyguanosine]
telomere DNA shortening ([5]; 10 µM, long-term treatment): reproducible progressive telomere DNA shortening
effects on cell population doubling rates or morphology [5]: did not have observable effects

SMILES: Nc1nc2c(ncn2[C@@H]2O[C@H](COP(=O)(O)OP(=O)(O)OP(=O)(O)O)[C@@H](O)[C@@H]2O)c(=O)[nH]1 [araGTP, 9-β-D-Arabinofuranosylguanine 5′-triphosphate]
Ki [2]: 1.2 µM

From publication PMC2175342 (Nucleic Acids Research, 2007)
